ChEMBL document CHEMBL1137737, “Synthesis, antimicrobial and cytotoxic activities of 1,3,4-oxadiazoles, 1,3,4-thiadiazoles and 1,2,4-triazoles” (Eur J Med Chem, 2009)
In brackets after ≈: the same amount, converted by molar mass. Activity calls are given as the source filed them. The calls are words filed in the database; no cut-off is given here.

What was measured:
[1] = system: Staphylococcus aureus; assay: Antibacterial activity against Staphylococcus aureus NCIM 5021 at 100 ug/disk after 24 hrs by agar disc-diffusion method; format: functional; settings: NCIM 5021, 24 h, read-out: DIZ
In short: (§1)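 Sterile 6 mm filter-paper discs are soaked in compound solution in DMSO and placed on nutrient agar plates already inoculated with each organism. Plates are incubated at 37 °C. The diameter of the growth-inhibition zone is read after 24 h for bacteria and after 48 h for fungi.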

[2] = system: Bacillus subtilis; assay: Antibacterial activity against Bacillus subtilis NCIM 2063 at 100 ug/disk after 24 hrs by agar disc-diffusion method; format: functional; settings: NCIM 2063, 24 h, read-out: DIZ; in short: as §1
[3] = system: Klebsiella pneumoniae; assay: Antibacterial activity against Klebsiella pneumoniae NCIM 2957 at 100 ug/disk after 24 hrs by agar disc-diffusion method; format: functional; settings: NCIM 2957, 24 h, read-out: DIZ; in short: as §1
[4] = system: Proteus vulgaris; assay: Antibacterial activity against Proteus vulgaris NCIM 2027 at 100 ug/disk after 24 hrs by agar disc-diffusion method; format: functional; settings: NCIM 2027, 24 h, read-out: DIZ; in short: as §1
[5] = system: Fusarium solani; assay: Antifungal activity against Fusarium solani NCIM 1330 at 100 ug/disk after 48 hrs by agar disc-diffusion method; format: functional; settings: NCIM 1330, 48 h, read-out: DIZ; in short: as §1
[6] = system: Curvularia lunata; assay: Antifungal activity against Curvularia lunata NCIM 716 at 100 ug/disk after 48 hrs by agar disc-diffusion method; format: functional; settings: NCIM 716, 48 h, read-out: DIZ; in short: as §1
[7] = system: Aspergillus niger; assay: Antifungal activity against Aspergillus niger NCIM 596 at 100 ug/disk after 48 hrs by agar disc-diffusion method; format: functional; settings: NCIM 596, 48 h, read-out: DIZ; in short: as §1
[8] = system: Staphylococcus aureus; assay: Antibacterial activity against Staphylococcus aureus NCIM 5021 at 200 ug/disk after 24 hrs by agar disc-diffusion method; format: functional; settings: NCIM 5021, 24 h, read-out: DIZ; in short: as §1
[9] = system: Bacillus subtilis; assay: Antibacterial activity against Bacillus subtilis NCIM 2063 at 200 ug/disk after 24 hrs by agar disc-diffusion method; format: functional; settings: NCIM 2063, 24 h, read-out: DIZ; in short: as §1
[10] = system: Klebsiella pneumoniae; assay: Antibacterial activity against Klebsiella pneumoniae NCIM 2957 at 200 ug/disk after 24 hrs by agar disc-diffusion method; format: functional; settings: NCIM 2957, 24 h, read-out: DIZ; in short: as §1
[11] = system: Proteus vulgaris; assay: Antibacterial activity against Proteus vulgaris NCIM 2027 at 200 ug/disk after 24 hrs by agar disc-diffusion method; format: functional; settings: NCIM 2027, 24 h, read-out: DIZ; in short: as §1
[12] = system: Fusarium solani; assay: Antifungal activity against Fusarium solani NCIM 1330 at 200 ug/disk after 48 hrs by agar disc-diffusion method; format: functional; settings: NCIM 1330, 48 h, read-out: DIZ; in short: as §1
[13] = system: Curvularia lunata; assay: Antifungal activity against Curvularia lunata NCIM 716 at 200 ug/disk after 48 hrs by agar disc-diffusion method; format: functional; settings: NCIM 716, 48 h, read-out: DIZ; in short: as §1
[14] = system: Aspergillus niger; assay: Antifungal activity against Aspergillus niger NCIM 596 at 200 ug/disk after 48 hrs by agar disc-diffusion method; format: functional; settings: NCIM 596, 48 h, read-out: DIZ; in short: as §1
[15] = system: Staphylococcus aureus; assay: Antibacterial activity against Staphylococcus aureus NCIM 5021 after 24 hrs by microdilution susceptibility method; format: functional; settings: NCIM 5021, 24 h
In short: (§2)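 This is a microdilution susceptibility test. Organism suspensions are inoculated into wells holding the dilution series, then incubated at 36 °C for 24 h (bacteria) or 48 h (fungi). MIC is the lowest concentration giving no turbidity, i.e. complete inhibition of visible growth.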

[16] = system: Bacillus subtilis; assay: Antibacterial activity against Bacillus subtilis NCIM 2063 after 24 hrs by microdilution susceptibility method; format: functional; settings: NCIM 2063, 24 h; in short: as §2
[17] = system: Klebsiella pneumoniae; assay: Antibacterial activity against Klebsiella pneumoniae NCIM 2957 after 24 hrs by microdilution susceptibility method; format: functional; settings: NCIM 2957, 24 h; in short: as §2
[18] = system: Proteus vulgaris; assay: Antibacterial activity against Proteus vulgaris NCIM 2027 after 24 hrs by microdilution susceptibility method; format: functional; settings: NCIM 2027, 24 h; in short: as §2
[19] = system: Fusarium solani; assay: Antifungal activity against Fusarium solani NCIM 1330 after 48 hrs by microdilution susceptibility method; format: functional; settings: NCIM 1330, 48 h; in short: as §2
[20] = system: Curvularia lunata; assay: Antifungal activity against Curvularia lunata NCIM 716 after 48 hrs by microdilution susceptibility method; format: functional; settings: NCIM 716, 48 h; in short: as §2
[21] = system: Aspergillus niger; assay: Antifungal activity against Aspergillus niger NCIM 596 after 48 hrs by microdilution susceptibility method; format: functional; settings: NCIM 596, 48 h; in short: as §2
[22] = system: A549; assay: Cytotoxicity against human A549 cells at 250 uM by MTT assay; format: functional, cell-based
In short: (§3)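 A549 lung adenocarcinoma cells are grown in DMEM with 10% FBS and penicillin–streptomycin. Compounds come from a 10 mM DMSO stock, are diluted in medium, and are added 2–4 h after plating. Viability is (treated − background)/(untreated − background) × 100, with a DMSO vehicle control. The experiment was run in duplicate with triplicate readings.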

[23] = system: A549; assay: Cytotoxicity against human A549 cells at 250 uM by MTT assay relative to control; format: functional; in short: as §3
[24] = system: A549; assay: Cytotoxicity against human A549 cells at 250 uM by MTT assay in presence of 0.2% fetal bovine serum; format: functional
In short: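 MTT viability assay on A549 cells as for the other cytotoxicity lines, but with 0.2% serum in the medium in place of 10% FBS. Compounds are diluted in medium from a 10 mM DMSO stock and exposure lasts 48 h.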

MIC [15] | MIC [16] | MIC [19] | MIC [20] | MIC [21] | Compound | zone of inhibition at 100 µg/disc [1] | zone of inhibition at 100 µg/disc [2] | zone of inhibition at 100 µg/disc [3] | zone of inhibition at 100 µg/disc [4] | zone of inhibition at 100 µg/disc [5] | zone of inhibition at 100 µg/disc [6] | zone of inhibition at 100 µg/disc [7] | zone of inhibition at 200 µg/disc [8] | zone of inhibition at 200 µg/disc [9] | zone of inhibition at 200 µg/disc [10] | zone of inhibition at 200 µg/disc [11] | zone of inhibition at 200 µg/disc [12] | zone of inhibition at 200 µg/disc [13] | zone of inhibition at 200 µg/disc [14] | Activity [23] | also measured
25 µg/mL (≈ 62.9 µM) | 25 µg/mL (≈ 62.9 µM) | 100 µg/mL (≈ 252 µM) | 50 µg/mL (≈ 126 µM) | 50 µg/mL (≈ 126 µM) | Nn1c(CS(=O)(=O)Cc2ccc(Cl)cc2)nnc1-c1ccccc1Cl | 32 mm | 37 mm | 33 mm | 31 mm | 29 mm | 27 mm | 22 mm | 37 mm | 39 mm | 36 mm | 34 mm | 32 mm | 31 mm | 24 mm | 50% | MIC [17]: 50 µg/mL (≈ 126 µM); MIC [18]: 100 µg/mL (≈ 252 µM); Activity [22]: Active; Activity [24]: 50%
200 µg/mL (≈ 522 µM) | 400 µg/mL (≈ 1040 µM) | 200 µg/mL (≈ 522 µM) | 200 µg/mL (≈ 522 µM) | 200 µg/mL (≈ 522 µM) | O=S(=O)(Cc1ccc(Cl)cc1)Cc1nnc(-c2ccccc2Cl)o1 | 20 mm | 19 mm | 17 mm | 15 mm | 18 mm | 16 mm | 17 mm | 23 mm | 21 mm | 20 mm | 18 mm | 22 mm | 19 mm | 21 mm | 50% | Activity [24]: 50%
